# Autophagy HCS – modulators of autophagy; MEF GFP-LC3 puncta imaging; test concentration mostly 10 µM; calls only at 10 µM (by protocol); hit rate 0.98% among 190,000;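 active = percentage of spot-positive cells more than 3 SD above its plate mean, without a fluorescence outlier flag or 80% toxicity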
# sdo1 growth – compounds rescuing growth of sdo1-depleted yeast, bone marrow failure model. S. cerevisiae sdo1-depleted JHY4D growth rescue, OD600 30 h; hits give high values; pdr5 snq2 efflux-pump mutant strain. z-score at 10 µM. hit rate 0.21% among 140,000;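 active = z-score above 3 at both the 24 hr and the 30 hr optical density reads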
# HCT116 bCat-KO – beta-catenin-lacking colon tumor cell growth suppression | HCT116 beta-catenin knockout viability, CellTiter-Glo, 60 h; hits give low values | viability, % at 10 µM | hit rate 1.5% among 140,000;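 active = viability at or under a set limit, the compound median less 4 SD, cut at about 6% in these data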
# HCT116 PTEN-null – suppresses growth of cells with PTEN deletion. HCT116 PTEN-null viability, CellTiter-Glo, 60 h; hits give low values. hit rate 1.2% among 140,000. AID 827. viability, % at 10 µM;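 active = viability at or below a set limit, 4 SD under the median of all tested compounds, cut at about 3.7% in these data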;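 note: PTEN knockout HCT116 line with beta catenin targeted HCT116 as companion control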
# Dynein transport – dynein cargo transport inhibition; z-score, hits read low; AID 1381; 3617.4 mouse cells, GR-EGFP nuclear translocation imaging; test concentration mostly 20 µM; stimulated with dexamethasone, 1 µM; hits give low values; hit rate 0.47% among 220,000;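 active = plate z-score of nuclear minus cytoplasmic receptor signal below a set negative limit, without overly bright fluorescence or cell loss, cut at about -3.5 in these data, passing the limit was not always enough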;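 note: z-score of nuclear minus cytoplasmic ring GR-EGFP intensity difference per well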
#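 Buffer or medium: tet-free, stripped-serum medium; reagent: dexamethasone at 1.0 µM final, 30 min; incubation: 48 h induction, 1 h compound, 30 min dex at 37 °C; measured by: formaldehyde fixation, Hoechst nuclear stain, 10x automated fluorescence imaging; read-out: nuclear-to-cytoplasmic GR-EGFP distribution per well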
# A number is an active result; 0 = inactive; - = no result shown; + = active, no number. Compounds with a hit are over-represented: about 2.2% of the library has one in this group of screens.
SMILES,Autophagy HCS,sdo1 growth,HCT116 bCat-KO,HCT116 PTEN-null,Dynein transport
c1ccc(CC2CCN(C3=Nc4cccc5cccc3c45)CC2)cc1,+,0,0,0,0
COc1ccc(C(=O)/C=C/c2ccc(OC)c(Cn3nnc4ccccc43)c2)cc1,0,0,6.0,0,0
Cc1cc(=O)oc2cc(Oc3ncccn3)ccc12,0,0,0,0,0
O=S(=O)(NCc1ccc(Cl)cc1)c1cnc[nH]1,+,0,0,0,0
COc1ccc2cc3cc(C(=O)NCCN4CCN(Cc5ccccc5)CC4)oc3nc2c1,+,0,0,0,0
CCOC(=O)c1ccc(NC(=O)Cn2ncc(Cl)c(Cl)c2=O)cc1,+,0,1.7,1.8,-4.15
Cc1cc(C(F)(F)F)c(C#N)c(SCC(=O)Nc2nc3ccccc3s2)n1,+,0,0,0,0
O=C(N/N=C/c1ccc(F)cc1)c1ccccc1,0,-,-,-,0
Cc1ccc(C(=O)c2oc3ccccc3c2NC(=O)c2cc(-c3ccccc3O)n[nH]2)cc1,+,0,0,0,0
CC(=O)Nc1ccc(S(=O)(=O)N2CCN(CC(=O)N3CCOCC3)CC2)cc1,-,-,-,-,0
COc1ccc(N=c2ssnc2Cl)cc1,0,0,0,0,-3.85
COc1ccccc1NC(=S)NCCc1c[nH]c2ccccc12,0,0,0,0,0
O=C(NC(NC(=S)Nc1ccc(Cl)cc1Cl)C(Cl)(Cl)Cl)c1cccc([N+](=O)[O-])c1 (centres undefined),0,0,4.1,3.3,0
CCN(CC)S(=O)(=O)c1cccc(NC(=O)c2ccc(-n3nc(C)cc3C)cc2)c1,0,0,0,0,0
Cc1ccc(CNC(=O)C2CN(S(C)(=O)=O)c3cc(Cl)ccc3O2)cc1 (centres undefined),0,-,-,-,0
COCCN1C(=O)/C(=C/c2ccc(N3CCCC3)cc2)SC1=S,+,-,-,-,0
CC(=O)C1=C(c2ccc(Br)cc2)C(=O)c2ccccc2C1=O,0,0,1.6,1.4,0
N#CCc1c(C#N)c(N)nc(N2CCCC(CO)C2)c1C#N (centres undefined),+,-,-,-,0
COc1cccc(OCC(=O)NNC(=O)C(=O)N2CCCC2)c1,0,0,0,0,0
Cc1c(N(C)C(=O)c2ccco2)c(=O)n(-c2ccccc2)n1C,0,0,0,0,0
Cc1ccc(-c2ccc(/C=C3\SC(N4CCOCC4)=NC3=O)o2)cc1,+,-,-,-,0
O=C(/C=C/c1cn(CC(O)CN2CCCCC2)c2ccccc12)c1ccccc1 (centres undefined),-,-,-,-,0
CCc1cc(C(=O)N2CCCC(C(=O)c3cccc4ccccc34)C2)n(C)n1 (centres undefined),0,-,-,-,0
CCOC(=O)C1=C(C)Nc2ccccc2N=C1NC(=O)C(CC)c1ccccc1 (centres undefined),0,0,0,0,0
Cc1nc(SC(C(=O)c2ccccc2)c2ccccc2)nc2ccccc12 (centres undefined),0,0,0,0,0
SMILES,Autophagy HCS,sdo1 growth,HCT116 bCat-KO,HCT116 PTEN-null,Dynein transport
COc1ccccc1C(=O)CSc1ccccn1,+,-,-,-,0
COc1cccc(C(=O)NNC(=O)Cc2ccc([N+](=O)[O-])cc2)c1,0,0,0,0,0
CCc1ccc(NC(=S)NC2CCN(Cc3ccccc3)CC2)cc1,0,0,0,0,0
CCOC(=O)N1CCN(CC(O)COCCC23CC4CC(CC(C4)C2)C3)CC1 (centres undefined),0,0,0,0,0
FC(F)(F)c1ccc(Cl)c(-n2c(-c3cc(C4CC4)[nH]n3)n[nH]c2=S)c1,-,-,-,-,0
Cc1cc(NS(=O)(=O)c2ccc(NC(=O)CSc3nc4ncccc4[nH]3)cc2)nc(C)n1,-,-,-,-,0
COc1ccc(OC)c(NC(=O)c2ccc3c(=O)n(CCc4ccccc4)c(=S)[nH]c3c2)c1,+,0,0,0,0
Cc1cc(C)nc(SC2=CS(=O)(=O)c3ccccc32)n1,0,0,2.0,1.8,0
Cc1ccsc1/C=C/c1ccc2cccc(O)c2n1,0,0,5.0,0,0
COc1ccccc1OCC(=O)Sc1ccc(C)cc1,0,0,0,0,0
O=[N+]([O-])c1ccc(C2Oc3ccccc3C3CC(c4ccccc4)=NN32)s1 (centres undefined),+,0,3.3,2.1,0
O=C(CCCCCCCC(=O)c1ccccc1)c1ccccc1,0,-,-,-,0
COc1cc(/C=C/C(=O)O)cc(S(=O)(=O)Nc2ccccc2Cl)c1OC,0,0,0,0,0
N#Cc1ccc(-c2ccc(Cl)cc2)nc1SCC(=O)c1cccc(Cl)c1,+,0,0,0,0
CC/C(=N/Nc1ccc(Cl)cc1)c1cnnc(SC)n1,0,0,0,0,0
CCOc1cc(CNCc2ccncc2)cc(Cl)c1OC,0,0,0,0,0
CN(CC(=O)Nc1ccccc1C(F)(F)F)C(=O)COc1cccnc1[N+](=O)[O-],0,-,-,-,0
O=C(O)c1ccc(Nc2nc(-c3ccccc3)c3ccccc3n2)cc1,+,-,-,-,0
CCn1c(SCC(=O)c2[nH]c(C)c(C(C)=O)c2C)nnc1-c1ccccc1,0,0,0,0,0
O=C(c1cc(-c2ccncc2)nc2ccccc12)N1CCN(c2ccc(N3CCOCC3)nn2)CC1,0,0,0,0,0
CCCCCCCNC(=O)C1CC(=O)N(C)C(=Nc2ccc(OC)cc2)S1 (centres undefined),0,0,0,0,0
Cc1ccc(-n2nnc(-c3cccnc3Cl)n2)cc1,0,-,-,-,0
O=C(Cc1ccccc1)N/N=C/c1ccc([N+](=O)[O-])s1,0,0,1.4,1.0,0
CCN(CC)c1ccc(/C=C/c2nc3ccccc3s2)cc1,+,0,0,0,0
CN(C)CCCNC(=O)c1ccc(Cl)c(S(=O)(=O)N(C)c2ccccc2)c1,0,0,0,0,0
SMILES,Autophagy HCS,sdo1 growth,HCT116 bCat-KO,HCT116 PTEN-null,Dynein transport
COc1ccc(CCn2c(C)c(C(C)=O)c(C(C)=O)c2C)cc1OC,0,-,-,-,0
CCc1ccc2nc3sc(C(=O)N4CCc5ccccc54)c(N)c3cc2c1,+,0,0,0,0
COC(=O)CNC(=O)CSc1ccccn1,-,-,-,-,0
O=C(N/N=C/c1ccccn1)c1ccc(Br)cc1,0,0,3.6,3.6,0
COc1ccc(CC(=O)Nc2ccc3nc(SC)sc3c2)cc1OC,0,-,-,-,0
Cc1ccccc1NC1=C/C(=N\S(=O)(=O)c2cccs2)c2ccccc2C1=O,0,0,1.5,1.9,0

# Source: PubChem (several laboratories)
